Molecules are shown by their SMILES.

Test [1] is described as follows: Selectivity ratio of IC50 for MMP2 to IC50 for aminopeptidase N in pig kidney microsome.
A further test has as its target T1, Aminopeptidase N (Sus scrofa, UniProt P15145).
T1 sequence (P15145 whole entry): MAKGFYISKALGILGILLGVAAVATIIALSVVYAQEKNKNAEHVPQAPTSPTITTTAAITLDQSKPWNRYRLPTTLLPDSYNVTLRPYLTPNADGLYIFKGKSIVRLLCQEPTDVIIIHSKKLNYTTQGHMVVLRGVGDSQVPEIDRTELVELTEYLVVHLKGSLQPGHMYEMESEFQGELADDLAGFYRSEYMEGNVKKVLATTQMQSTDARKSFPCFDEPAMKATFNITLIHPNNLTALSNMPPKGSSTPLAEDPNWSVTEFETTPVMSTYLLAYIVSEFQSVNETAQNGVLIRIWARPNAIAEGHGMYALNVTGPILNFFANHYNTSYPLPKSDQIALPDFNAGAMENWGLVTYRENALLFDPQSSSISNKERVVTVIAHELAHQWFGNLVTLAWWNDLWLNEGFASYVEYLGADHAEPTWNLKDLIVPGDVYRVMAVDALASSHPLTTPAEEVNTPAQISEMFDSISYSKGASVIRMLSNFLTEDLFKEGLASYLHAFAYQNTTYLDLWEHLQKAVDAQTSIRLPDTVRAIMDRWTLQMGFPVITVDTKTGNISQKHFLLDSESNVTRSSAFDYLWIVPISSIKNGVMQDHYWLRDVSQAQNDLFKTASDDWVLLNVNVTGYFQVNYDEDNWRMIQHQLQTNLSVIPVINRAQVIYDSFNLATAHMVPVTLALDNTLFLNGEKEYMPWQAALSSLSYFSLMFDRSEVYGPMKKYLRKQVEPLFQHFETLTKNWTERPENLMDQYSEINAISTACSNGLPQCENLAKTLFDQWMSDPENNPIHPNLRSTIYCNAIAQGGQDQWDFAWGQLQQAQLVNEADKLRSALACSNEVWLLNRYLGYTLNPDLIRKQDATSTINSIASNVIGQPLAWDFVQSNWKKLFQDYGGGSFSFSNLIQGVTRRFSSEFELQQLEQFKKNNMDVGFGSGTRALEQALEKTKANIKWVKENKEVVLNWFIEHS
The experiment in a line: Inhibition of aminopeptidase N in pig kidney microsome by spectrophotometry. It counts as microsomes. In outline: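 Porcine kidney microsomal aminopeptidase (4 μg/mL final) preincubated with inhibitor for 30 min at room temperature in 50 mM PBS, pH 7.2. Inhibitor solutions made in assay buffer and adjusted to pH 7.5. Substrate L-Leu-p-nitroanilide. IC50 determined.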

The target of test [2] is 72 kDa type IV collagenase (Homo sapiens, UniProt P08253). Put plainly: Inhibition of MMP2. In outline: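 MMP-2 (gelatinase A) incubated with substrate and inhibitor in 50 mmol/L sodium borate, pH 8.5, 30 min at 37 °C. 0.03% TNBS then added and incubated a further 20 min. Absorbance read at 450 nm.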
Chain of 72 kDa type IV collagenase (P08253 whole entry): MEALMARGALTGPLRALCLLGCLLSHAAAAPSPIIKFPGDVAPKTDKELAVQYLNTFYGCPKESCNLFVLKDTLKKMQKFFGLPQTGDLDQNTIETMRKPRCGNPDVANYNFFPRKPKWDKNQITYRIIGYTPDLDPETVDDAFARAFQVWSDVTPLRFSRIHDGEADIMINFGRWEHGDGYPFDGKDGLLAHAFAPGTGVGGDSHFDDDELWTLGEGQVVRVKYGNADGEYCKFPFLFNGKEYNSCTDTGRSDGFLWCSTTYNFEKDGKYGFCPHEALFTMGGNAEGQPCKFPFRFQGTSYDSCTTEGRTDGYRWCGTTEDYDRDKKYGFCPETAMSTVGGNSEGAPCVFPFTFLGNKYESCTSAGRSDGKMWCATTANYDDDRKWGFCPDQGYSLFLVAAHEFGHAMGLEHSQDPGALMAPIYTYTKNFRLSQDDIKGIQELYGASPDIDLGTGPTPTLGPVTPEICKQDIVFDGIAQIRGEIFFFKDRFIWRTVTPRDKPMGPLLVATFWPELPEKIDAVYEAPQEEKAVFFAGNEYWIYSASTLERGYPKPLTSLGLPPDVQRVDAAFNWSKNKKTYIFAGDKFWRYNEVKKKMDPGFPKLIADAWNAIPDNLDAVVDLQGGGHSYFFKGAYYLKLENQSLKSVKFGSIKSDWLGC

Regarding `N=C(NCCC[C@H](NS(=O)(=O)c1ccccc1)C(=O)NO)N[N+](=O)[O-]`, in test [1], the Ratio IC50 turned out to be 1.7.

`COc1ccc(C(=O)N[C@@H](CCCNC(=N)N[N+](=O)[O-])C(=O)NO)cc1OC`: the Ratio IC50 in test [1] is 12.8.

For orientation: IC50 means the concentration at which inhibition is half-maximal. With `N=C(NCCC[C@H](NC(=O)c1ccccc1)C(=O)NO)N[N+](=O)[O-]`, the figures for the IC50 (against Aminopeptidase N; in test [2]) were 80.6 µM and 693 µM, respectively. In test [1], the Ratio IC50 stood at 8.6.

Turning to `NC(=N[N+](=O)[O-])NCCC[C@H](NC(=O)c1ccccc1Cl)C(=O)NO`, the values for the IC50 (at Aminopeptidase N; in test [2]) were 20.4 µM and 150 µM, respectively.

With `COc1ccc(C(=O)N[C@@H](CCCNC(=N)N[N+](=O)[O-])C(=O)NO)cc1`, in test [1], the Ratio IC50 was 5.4.

On to `NC(=N[N+](=O)[O-])NCCC[C@H](NC(=O)c1ccc2ccccc2c1)C(=O)NO`, for which the results for the IC50 (on Aminopeptidase N; in test [2]) were 14.6 µM and 85.5 µM, respectively.

As for `N=C(NCCC[C@H](NC(=O)c1ccc(Cl)cc1)C(=O)NO)N[N+](=O)[O-]`, the IC50 on Aminopeptidase N was determined as 215 µM; in test [2], 238 µM. The Ratio IC50 in test [1] was 1.1.

On to `COc1cc(C(=O)N[C@@H](CCCNC(N)=N[N+](=O)[O-])C(=O)NO)cc(OC)c1OC`, for which the values for the IC50 (against Aminopeptidase N; in test [2]) were 271 µM and 41.1 µM, respectively.

Turning to `COc1cc(C(=O)N[C@@H](CCCNC(=N)N[N+](=O)[O-])C(=O)NO)cc(OC)c1OC`, in test [1], the Ratio IC50 came out at 0.2.

As for `N=C(NCCC[C@H](NC(=O)/C=C/c1ccccc1)C(=O)NO)N[N+](=O)[O-]`, the IC50 against Aminopeptidase N worked out at 1010 µM; in test [2], 36.7 µM. The Ratio IC50 in test [1] was found to be 0.04.

Take `N=C(NCCC[C@H](NC(=O)c1cccc(Cl)c1)C(=O)NO)N[N+](=O)[O-]`: the IC50 was found to be 202 µM against Aminopeptidase N and 89.2 µM in test [2]. For the same compound, the Ratio IC50 in test [1] is 0.4.

Regarding `Cc1cccc(C(=O)N[C@@H](CCCNC(=N)N[N+](=O)[O-])C(=O)NO)c1`, the IC50 came out at 42.8 µM against Aminopeptidase N and 623 µM in test [2]. The Ratio IC50 in test [1] was found to be 14.6.

For `NC(=N[N+](=O)[O-])NCCC[C@H](NC(=O)c1ccc(Br)c([N+](=O)[O-])c1)C(=O)NO`, the IC50 against Aminopeptidase N came to 5.1 µM; in test [2], 236 µM.

Consider `Cc1ccc(S(=O)(=O)N[C@@H](CCCNC(N)=N[N+](=O)[O-])C(=O)NO)cc1`, for which the IC50 is 109 µM on Aminopeptidase N and 28.9 µM in test [2].

As for `N=C(NCCC[C@H](NC(=O)CCc1ccccc1)C(=O)NO)N[N+](=O)[O-]`, the figures for the IC50 (on Aminopeptidase N; in test [2]) were 332 µM and 1640 µM, respectively. The Ratio IC50 in test [1] was 4.9.

Consider `NC(=N[N+](=O)[O-])NCCC[C@H](NC(=O)Cc1ccccc1)C(=O)NO`, for which the IC50 against Aminopeptidase N is 1660 µM; in test [2], 8.7 µM.

As to `COc1ccccc1C(=O)N[C@@H](CCCNC(=N)N[N+](=O)[O-])C(=O)NO`, the IC50 was found to be 78.4 µM against Aminopeptidase N and 253 µM in test [2]. In addition, the Ratio IC50 in test [1] is 3.2.

In the case of `N=C(NCCC[C@H](NC(=O)c1ccc(Cl)cc1Cl)C(=O)NO)N[N+](=O)[O-]`, the IC50 against Aminopeptidase N amounted to 5.3 µM; in test [2], 349 µM. In addition, in test [1], the Ratio IC50 was 65.8.

As for `COc1ccc(C(=O)N[C@@H](CCCNC(N)=N[N+](=O)[O-])C(=O)NO)cc1`, the 50% inhibitory concentration (IC50) at Aminopeptidase N stood at 60.2 µM; in test [2] it was 322 µM.

For `COc1cccc(C(=O)N[C@@H](CCCNC(=N)N[N+](=O)[O-])C(=O)NO)c1`, the IC50 at Aminopeptidase N came out at 16.5 µM; in test [2] it was 151 µM. Moreover, the Ratio IC50 in test [1] worked out at 9.1.

In the case of `N=C(NCCC[C@H](NC(=O)c1ccc(Br)cc1)C(=O)NO)N[N+](=O)[O-]`, the Ratio IC50 in test [1] stood at 1.1.

Take `N=C(NCCC[C@H](NC(=O)c1ccccc1I)C(=O)NO)N[N+](=O)[O-]`: the IC50 stood at 21.9 µM on Aminopeptidase N and 176 µM in test [2]. Moreover, the Ratio IC50 in test [1] turned out to be 8.

For the compound `Cc1ccccc1C(=O)N[C@@H](CCCNC(=N)N[N+](=O)[O-])C(=O)NO`, the IC50 at Aminopeptidase N is 221 µM; in test [2] it was 2070 µM. Further, the Ratio IC50 in test [1] came out at 9.3.

As for `NC(=N[N+](=O)[O-])NCCC[C@H](NC(=O)c1ccc(Br)cc1)C(=O)NO`, the IC50 against Aminopeptidase N is 443 µM; in test [2], 484 µM.

For `N=C(NCCC[C@H](NC(=O)c1ccccc1Cl)C(=O)NO)N[N+](=O)[O-]`, the Ratio IC50 in test [1] worked out at 7.3.

With `NC(=N[N+](=O)[O-])NCCC[C@H](NC(=O)c1cccs1)C(=O)NO`, the IC50 against Aminopeptidase N was 85.7 µM; in test [2], 226 µM.

For `N=C(NCCC[C@H](NC(=O)Cc1ccccc1)C(=O)NO)N[N+](=O)[O-]`, the Ratio IC50 in test [1] is 0.05.

With `COc1ccc(C(=O)N[C@@H](CCCNC(N)=N[N+](=O)[O-])C(=O)NO)cc1OC`, the IC50 is 26.9 µM against Aminopeptidase N and 346 µM in test [2].

As to `N=C(NCCC[C@H](NC(=O)c1ccc(Cl)c(Cl)c1)C(=O)NO)N[N+](=O)[O-]`, the IC50 against Aminopeptidase N is 33.5 µM; in test [2], 194 µM. For the same compound, the Ratio IC50 in test [1] stood at 5.8.

For the compound `N=C(NCCC[C@H](NC(=O)c1cccc([N+](=O)[O-])c1)C(=O)NO)N[N+](=O)[O-]`, the results for the IC50 (against Aminopeptidase N; in test [2]) were 43.4 µM and 102 µM, respectively. The Ratio IC50 in test [1] worked out at 2.3.

For the compound `N=C(NCCC[C@H](NC(=O)c1ccc([N+](=O)[O-])cc1)C(=O)NO)N[N+](=O)[O-]`, the IC50 amounted to 15.9 µM against Aminopeptidase N and 204 µM in test [2]. In test [1], the Ratio IC50 came to 12.8.

On to `N=C(NCCC[C@H](NC(=O)c1cccs1)C(=O)NO)N[N+](=O)[O-]`, for which the Ratio IC50 in test [1] is 2.6.

Consider `N=C(NCCC[C@H](NC(=O)c1ccc(Br)c([N+](=O)[O-])c1)C(=O)NO)N[N+](=O)[O-]`, for which the Ratio IC50 in test [1] was 46.3.

`NC(=N[N+](=O)[O-])NCCC[C@H](NS(=O)(=O)c1ccccc1)C(=O)NO`: the IC50 against Aminopeptidase N is 60.2 µM; in test [2] it was 100 µM.

Take `N=C(NCCC[C@H](NC(=O)c1ccc2ccccc2c1)C(=O)NO)N[N+](=O)[O-]`: the Ratio IC50 in test [1] amounted to 5.9.

Turning to `Cc1ccc(S(=O)(=O)N[C@@H](CCCNC(=N)N[N+](=O)[O-])C(=O)NO)cc1`, the Ratio IC50 in test [1] turned out to be 0.3.

For the origin of these results see ChEMBL document CHEMBL1154052, “Design, synthesis and primary activity evaluation of L-arginine derivatives as amino-peptidase N/CD13 inhibitors” (Bioorg Med Chem, 2009).
